The test system of data set [1] is Rattus norvegicus. Nature of the data set: Toxicity in albino rat assessed as mortality upto 100 mg/kg after 30 mins to 48 hrs. Set-up: dose 100 mg/kg. The settings on record: in vivo. The format is organism-based. The method in brief:
(§1)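 Acute toxicity followed OECD guidelines. Nulliparous, non-pregnant female albino rats (120–150 g) were fasted overnight with water ad libitum. Graded oral doses up to 100 mg/kg were given in 0.3% carboxymethyl cellulose. Rats were observed continuously for 30 min, at 2 h and up to 48 h for behavioural or autonomic changes, tremors, convulsions, salivation, diarrhoea, sleep, lacrimation, cardiovascular signs, feeding and mortality.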

The subject of data set [2] is Rattus norvegicus. Nature of the data set: Cognitive enhancing effect in Charles Foster rat assessed as reversal of scopolamine-induced amnesia measured as transfer latency at 10 mg/kg, po for 8 days administered 1 hr prior to scopolamine-challenge on day 7 measured on same day by elevated plus maze test (reference value: 67.83 +/- 0.94 seconds). Format: functional.

Data set [3] relates to Rattus norvegicus. The experiment in a line: Cognitive enhancing effect in Wistar rat assessed as reversal of learning impairment measured as transfer latency at 5 mg/kg, po for 8 days measured on first day of test by elevated plus maze test (reference value: 70.846 +/- 0.76 seconds). The format is functional. The essentials: (§2)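 Oral dosing at 5 or 10 mg/kg for 8 days, suspended in 0.3% carboxymethyl cellulose; vehicle-treated controls. Transfer latency on elevated plus maze measured on first and second days of exposure (treatment days 7 and 8). Mean ± SEM, n = 6, one-way ANOVA versus vehicle control.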

Data set [4] has as its system Rattus norvegicus. The experiment in a line: Activity at AChE in Charles Foster rat prefrontal cortex assessed as substrate hydrolyzed per mg of protein at 5 mg/kg, po for 8 days by Ellman's method (reference value: 45.83 +/- 0.94 mol/min). The format is functional. Background: Ellman's reagent forms a yellow product with free thiols.
The subject of data set [5] is Rattus norvegicus. Nature of the data set: Activity at AChE in Charles Foster rat hippocampus assessed as substrate hydrolyzed per mg of protein at 5 mg/kg, po for 8 days by Ellman's method (reference value: 47.50 +/- 0.84 mol/min). Format: functional.
The nature of data set [6]: Selectivity ratio of IC50 for human serum BChE to IC50 for electric eel AChE. The method in brief:
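Ratio of IC50 (BChE) to IC50 (AChE). Both came from Ellman assays at 0.1 M phosphate pH 8.0 and 0.02 unit/mL enzyme: AChE (stock in phosphate buffer) with acetylthiocholine, human serum BChE (stock in 0.1% gelatine) with butyrylthiocholine.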

Data set [7] has as its target T1, Cholinesterase (Homo sapiens, UniProt P06276). Nature of the data set: Competitive inhibition of human serum BChE using butyrylthiocholine iodide as substrate by Lineweaver-Burk plot analysis. The method in brief: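 Ellman assay in phosphate buffer pH 8 with a fixed amount of cholinesterase. Thiocholine substrate was varied from below to above, but near, Km, with or without inhibitor. Inhibition type was assigned from Lineweaver–Burk plots.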

The test system of data set [8] is Rattus norvegicus. Nature of the data set: Cognitive enhancing effect in Wistar rat assessed as reversal of learning impairment measured as transfer latency at 5 mg/kg, po for 8 days measured on second day of test by elevated plus maze test (reference value: 66.824 +/- 0.47 seconds). The format is functional. The method in brief:
as §2

Data set [9] relates to Rattus norvegicus. Nature of the data set: Cognitive enhancing effect in Charles Foster rat assessed as reversal of scopolamine-induced amnesia measured as transfer latency at 10 mg/kg, po for 8 days administered 1 hr prior to scopolamine-challenge on day 7 measured on day 8 by elevated plus maze test (reference value: 62.17 +/- 0.47 seconds). Format: functional.
Data set [10] relates to Rattus norvegicus. Nature of the data set: Toxicity in albino rat assessed as change in normal behavioral response upto 100 mg/kg after 30 mins to 48 hrs. The format is organism-based. The following applies: in vivo. Further details: dose 100 mg/kg. The method in brief: as §1
For data set [11], the system named is Rattus norvegicus. Nature of the data set: Cognitive enhancing effect in Wistar rat assessed as reversal of learning impairment measured as transfer latency at 10 mg/kg, po for 8 days measured on second day of test by elevated plus maze test (reference value: 66.824 +/- 0.47 seconds). Format: functional. The essentials:
as §2

The target in data set [12] is T2, Acetylcholinesterase (Electrophorus electricus, UniProt O42275). The experiment in a line: Non competitive inhibition of electric eel AChE using acetylthiocholine iodide as substrate by Lineweaver-Burk plot analysis.
For data set [13], the system named is Rattus norvegicus. The experiment in a line: Cognitive enhancing effect in Charles Foster rat assessed as reversal of scopolamine-induced amnesia measured as transfer latency at 5 mg/kg, po for 8 days administered 1 hr prior to scopolamine-challenge on day 7 measured on same day by elevated plus maze test (reference value: 67.83 +/- 0.94 seconds). Format: functional.

Data set [14] relates to Rattus norvegicus. Nature of the data set: Cognitive enhancing effect in Charles Foster rat assessed as reversal of scopolamine-induced amnesia measured as transfer latency at 5 mg/kg, po for 8 days administered 1 hr prior to scopolamine-challenge on day 7 measured on day 8 by elevated plus maze test (reference value: 62.17 +/- 0.47 seconds). Format: functional.
Data set [15] concerns the target T1, Cholinesterase. Nature of the data set: Inhibition of human serum BChE using butyrylthiocholine iodide as substrate preincubated for 20 mins prior to substrate addition by Ellman's method. The method in brief: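 Human serum BChE was dissolved in 0.1% gelatine. The final mix held 0.1 M phosphate pH 8.0, DTNB, 0.02 unit/mL enzyme and butyrylthiocholine iodide. Five inhibitor concentrations spanning 20–80% inhibition were preincubated with enzyme for 20 min at 37 °C, then substrate was added. Rate was read at 412 nm over 5 min against an enzyme-free blank. Each point was run in triplicate, and IC50 was read graphically from log concentration–% inhibition curves.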

The test system of data set [16] is Rattus norvegicus. Nature of the data set: Cognitive enhancing effect in Wistar rat assessed as reversal of learning impairment measured as transfer latency at 10 mg/kg, po for 8 days measured on first day of test by elevated plus maze test (reference value: 70.846 +/- 0.76 seconds). The format is functional. The essentials:
as §2

The subject of data set [17] is Rattus norvegicus. Nature of the data set: Cognitive enhancing effect in po dosed Wistar rat assessed as reversal of learning impairment measured as transfer latency administered for 8 days by elevated plus maze test. The format is functional, organism-based. The method in brief:
as §2

Data set [18] has as its target T2, Acetylcholinesterase. The experiment in a line: Inhibition of electric eel AChE using acetylthiocholine iodide as substrate preincubated for 20 mins prior to substrate addition by Ellman's method. The following applies: for pIC50: read-out: IC50.
The subject of data set [19] is Rattus norvegicus. Nature of the data set: Activity at AChE in Charles Foster rat hypothalamus assessed as substrate hydrolyzed per mg of protein at 10 mg/kg, po for 8 days by Ellman's method (reference value: 40.50 +/- 0.76 mol/min). The format is functional.
The test system of data set [20] is Rattus norvegicus. Nature of the data set: Activity at AChE in Charles Foster rat hypothalamus assessed as substrate hydrolyzed per mg of protein at 5 mg/kg, po for 8 days by Ellman's method (reference value: 40.50 +/- 0.76 mol/min). The format is functional.
Data set [21] concerns Rattus norvegicus. Nature of the data set: Activity at AChE in Charles Foster rat prefrontal cortex assessed as substrate hydrolyzed per mg of protein at 10 mg/kg, po for 8 days by Ellman's method (reference value: 45.83 +/- 0.94 mol/min). The format is functional.
The subject of data set [22] is Rattus norvegicus. Nature of the data set: Activity at AChE in Charles Foster rat hippocampus assessed as substrate hydrolyzed per mg of protein at 10 mg/kg, po for 8 days by Ellman's method (reference value: 47.50 +/- 0.84 mol/min). Format: functional.

We go through two molecules from ChEMBL document CHEMBL2413015, “Synthesis, evaluation and molecular dynamics study of some new 4-aminopyridine semicarbazones as an antiamnesic and cognition enhancing agents” (Bioorg Med Chem, 2013).

pIC50, pKi: −log10 of the molar value.

T2 sequence (O42275 whole entry): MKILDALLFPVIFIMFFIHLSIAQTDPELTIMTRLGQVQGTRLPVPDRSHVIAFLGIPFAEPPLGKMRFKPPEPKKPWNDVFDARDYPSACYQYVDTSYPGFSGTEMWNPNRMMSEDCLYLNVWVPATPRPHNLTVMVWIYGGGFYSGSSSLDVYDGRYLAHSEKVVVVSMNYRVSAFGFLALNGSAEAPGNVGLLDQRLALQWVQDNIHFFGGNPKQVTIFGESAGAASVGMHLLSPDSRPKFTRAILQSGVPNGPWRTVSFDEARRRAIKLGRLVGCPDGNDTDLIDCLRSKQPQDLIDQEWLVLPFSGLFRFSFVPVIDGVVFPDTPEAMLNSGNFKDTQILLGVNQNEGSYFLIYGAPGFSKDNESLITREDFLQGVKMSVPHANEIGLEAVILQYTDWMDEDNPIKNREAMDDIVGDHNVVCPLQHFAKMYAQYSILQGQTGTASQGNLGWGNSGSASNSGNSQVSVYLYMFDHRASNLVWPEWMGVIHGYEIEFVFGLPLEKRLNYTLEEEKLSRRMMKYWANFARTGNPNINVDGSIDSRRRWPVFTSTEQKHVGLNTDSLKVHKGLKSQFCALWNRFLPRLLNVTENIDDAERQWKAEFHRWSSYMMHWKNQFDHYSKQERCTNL
T1 sequence (P06276 whole entry): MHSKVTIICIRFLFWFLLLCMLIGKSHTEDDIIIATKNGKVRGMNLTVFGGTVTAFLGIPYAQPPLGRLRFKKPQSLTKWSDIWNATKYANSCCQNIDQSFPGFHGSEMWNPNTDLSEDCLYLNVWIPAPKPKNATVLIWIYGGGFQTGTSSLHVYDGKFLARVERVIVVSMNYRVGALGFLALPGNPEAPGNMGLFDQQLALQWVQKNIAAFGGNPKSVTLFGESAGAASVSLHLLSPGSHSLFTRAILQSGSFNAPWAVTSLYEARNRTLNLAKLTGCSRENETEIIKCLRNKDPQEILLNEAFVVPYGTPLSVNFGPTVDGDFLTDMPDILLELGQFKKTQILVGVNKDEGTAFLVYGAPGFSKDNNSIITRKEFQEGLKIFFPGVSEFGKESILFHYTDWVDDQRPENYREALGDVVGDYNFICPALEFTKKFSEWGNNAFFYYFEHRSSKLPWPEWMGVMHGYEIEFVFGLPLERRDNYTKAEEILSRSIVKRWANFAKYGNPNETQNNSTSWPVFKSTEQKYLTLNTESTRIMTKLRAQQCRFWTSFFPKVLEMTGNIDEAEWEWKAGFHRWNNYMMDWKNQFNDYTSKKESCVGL

For the molecule `O=C(NN=C(c1ccccc1)c1ccccc1)Nc1ccncc1`, the Activity result was “Non-toxic” in [1]; 32.67 mol/min in data set [4]; 33.67 mol/min in [5]; “Non-toxic” in data set [10]; “Dose-dependent effect” in data set [17]; 29.17 mol/min in [19]. Besides, the Activity in data set [20] is recorded as 31 mol/min; in [21], 30 mol/min; in [22], 32 mol/min. Besides, the Time in data set [2] is 61.83 s; in data set [3] it was 46.81 s; in data set [8], 40.42 s; in data set [9], 54.17 s; in [11], 37.97 s; in data set [13], 64.57 s. Further, the results for the Time in [14] and in data set [16] were 56.13 s and 43.73 s, respectively. Besides, the Ratio IC50 in data set [6] is 355. The pKi was 4.77 in data set [7] and 7.09 in data set [12]. For the same molecule, the pIC50 was 4.73 in [15] and 7.28 in data set [18].

Take `C/C(=N\NC(=O)Nc1ccncc1)c1ccc(O)cc1`: the Activity result in [1] was “Non-toxic”; in [4], 35.5 mol/min; in data set [5] it was 36.33 mol/min; in [10], “Non-toxic”; in [17], “Dose-dependent effect”; in data set [19], 31.5 mol/min. The figures for the Activity in data set [20], in [21] and in [22] were 34.13 mol/min, 33.83 mol/min and 34.17 mol/min, respectively. Also, the Time in data set [2] is 64.17 s; in data set [3], 48.07 s; in data set [8], 43.17 s; in data set [9], 56.83 s; in [11] it was 39.5 s; in [13] it was 65.33 s. For the same molecule, the Time is reported as 60.5 s in [14] and 48.17 s in [16]. The Ratio IC50 in data set [6] was determined as 2.46. Further, the pKi in [7] was 6.20; in data set [12], 6.61. Further, the pIC50 is 6.45 in [15] and 6.84 in [18]. Besides, the IC50 in data set [18] (read-out: pIC50 (converted)) was 148 nM.

What is called pKi is the Ki on a negative log10 scale, so that one unit is a factor of ten. Low values mean a large Ki, high ones a small Ki. One may read the pIC50 as the IC50 on a negative log10 scale, so that one unit is a factor of ten.
